Results reported in ChEMBL document CHEMBL4261481, “Ring-opened aminothienopyridazines as novel tau aggregation inhibitors” (Medchemcomm, 2017).
Calls of active or inactive are those of the source. The rule behind the calls is not given here.

How the values were obtained:
[1] = target: Microtubule-associated protein tau (Homo sapiens) (UniProt P10636); experiment: Inhibition of heparin-induced 4R tau (unknown origin) aggregation at 200 uM after 24 hrs by filter trap assay
Method in brief: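 Heparin-induced fibrillisation of 4R tau in PBS with 200 μM compound, 37 °C, 24 h. Fibrils diluted to 0.8 μM tau in 2% SDS, vacuum-filtered through membrane, washed twice with 2% SDS, probed with 4R tau-specific antibody, chemiluminescent dot detection and densitometry; 7 independent experiments.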

[2] = target: Microtubule-associated protein tau (Homo sapiens) (UniProt P10636); experiment: Induction of heparin-induced recombinant 4R tau (unknown origin) fibril oxidation at cysteine residues at 200 uM after 2 hrs by oregon green binding assay
Method in brief: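 Recombinant 4R tau (10 μM) fibrillised with 40 μM heparin in sodium acetate buffer pH 7, ± 200 μM compound, 37 °C, 2 h. Controls reduced with 1 mM DTT or oxidised with 20% v/v DMSO. Then labeled with Oregon green-iodoacetamide 30 min at room temperature, SDS-PAGE, fluorescence imaging. Band intensity normalized to Coomassie-stained total tau; 5 independent experiments.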

[3] = target: Microtubule-associated protein tau (Homo sapiens) (UniProt P10636); experiment: Inhibition of heparin-induced 4R tau (unknown origin) aggregation at 100 uM after 3 days by ThT fluorescence assay relative to control
Method in brief: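 20 μM 4R tau plus 5 μM heparin (avg MW 15 000) in 100 mM sodium acetate pH 7.0, ± 100 μM compound, incubated 3 days at 37 °C with 1 mM DTT added daily. ThT 12.5 μM then added, 1 h at room temperature. Spectra read with excitation 440 nm, emission 450–750 nm; intensity at emission maximum compared with tau alone.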

Microtubule-associated protein tau (Homo sapiens), sequence (P10636 whole entry): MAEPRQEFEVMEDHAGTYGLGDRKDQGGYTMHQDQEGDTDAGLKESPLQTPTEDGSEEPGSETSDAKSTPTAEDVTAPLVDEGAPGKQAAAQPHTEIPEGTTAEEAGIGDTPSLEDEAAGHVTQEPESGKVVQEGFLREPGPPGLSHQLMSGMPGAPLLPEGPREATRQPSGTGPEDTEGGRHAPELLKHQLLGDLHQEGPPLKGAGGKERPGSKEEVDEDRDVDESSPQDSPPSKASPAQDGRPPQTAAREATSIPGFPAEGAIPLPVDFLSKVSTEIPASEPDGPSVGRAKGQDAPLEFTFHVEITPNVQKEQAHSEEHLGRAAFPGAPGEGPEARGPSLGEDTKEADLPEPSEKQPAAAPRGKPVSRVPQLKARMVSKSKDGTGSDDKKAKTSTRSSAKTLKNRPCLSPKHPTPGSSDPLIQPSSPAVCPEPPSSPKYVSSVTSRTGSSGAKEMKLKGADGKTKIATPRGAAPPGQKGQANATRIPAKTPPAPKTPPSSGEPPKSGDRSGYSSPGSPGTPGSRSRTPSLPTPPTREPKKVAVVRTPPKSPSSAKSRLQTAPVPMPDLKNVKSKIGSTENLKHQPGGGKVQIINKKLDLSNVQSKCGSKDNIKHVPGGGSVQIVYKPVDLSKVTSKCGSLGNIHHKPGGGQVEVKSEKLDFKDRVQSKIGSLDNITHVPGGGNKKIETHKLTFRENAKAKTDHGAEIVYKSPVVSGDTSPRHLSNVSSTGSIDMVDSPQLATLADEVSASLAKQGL

SMILES	inhibition [1]	Activity [2]	inhibition [3]
Nc1scc(/C(=N/O)C(=O)NC2CC2)c1C(=O)Nc1ccc(F)cc1	Active	Active	–
C=CCO/N=C(\C(=O)NC1CC1)c1csc(N)c1C(=O)Nc1ccc(F)cc1	Active	inactive	33%
Nc1scc2c(C(=O)NC3CC3)nn(-c3ccc(F)cc3)c(=O)c12	Active	Active	51%
Nc1scc(/C(=N/O)C(=O)NC2CC2)c1C(=O)NC12CC3CC(CC(C3)C1)C2	Active	Active	30%
